Data on 17 molecules can be found in ChEMBL document CHEMBL1926582, “Bis-chalcone analogues as potent NO production inhibitors and as cytotoxic agents” (Eur J Med Chem, 2012).

As usually defined, the pEC50 is the negative decadic logarithm of the EC50, by convention in mol/L. One may read the pIC50 as −log10 of the IC50, conventionally taken in molar units.

Molecules are shown by their SMILES. pEC50, pIC50: −log10 of the molar value. Activity calls are given as the source filed them. The rule behind the calls is not given here.

The nature of assay [1]: Cytotoxicity against human KBVIN cells after 3 days by SRB assay. It counts as functional, cell-based. The settings on record: for pEC50: Homo sapiens, KBVIN, 72 h, read-out: EC50; for EC50: kbvin. In short, it runs like this:
(§1)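 Cell lines kept in RPMI-1640 with […], 0.25% sodium bicarbonate, 10% FBS and 100 µg/mL kanamycin. Freshly trypsinized cells seeded at 1500-7500 cells/well. Compounds added from DMSO-diluted stock, 3 days culture. Attached cells fixed with cold 50% TCA, stained with 0.4% SRB, bound dye solubilized, absorbance read at 562 nm.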

Assay [2] is described as follows: Inhibition of NOX-dependent ROS production in mouse BV2 cells by chemiluminescence assay. As to conditions: BV-2. The format is cell-based. In outline: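 BV2 cell homogenate (50 µg) was incubated with compound for 20 min at 37 °C in the dark. Superoxide production was started with 200 µM NADPH and chemiluminescence followed for 30 min. AUC was taken as ROS production. DPI was the positive control. IC50 given as mean ± SEM of three experiments on different days using cells from different passages.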

Assay [3] deals with Radical scavenging activity. Briefly: Antioxidant activity assessed as inhibition of DPPH free radical scavenging activity. It counts as functional.
For assay [4], the system named is KB. Kind of assay: Cytotoxicity against human KB cells after 3 days by SRB assay. It counts as functional, cell-based. The settings on record: for pEC50: Homo sapiens, KB, 72 h, read-out: EC50; for EC50: kb. In short, it runs like this:
as §1
For orientation: In SRB staining, fixed cells bind dye roughly in proportion to their protein.

Assay [5] relates to A549. Briefly: Cytotoxicity against human A549 cells after 3 days by SRB assay. The settings on record: for pEC50: Homo sapiens, A549, 72 h, read-out: EC50; for EC50: a549. It counts as functional, cell-based. In outline: as §1
Assay [6] concerns DU-145. Briefly: Cytotoxicity against human DU145 cells after 3 days by SRB assay. The settings on record: for pEC50: Homo sapiens, DU-145, 72 h, read-out: EC50; for EC50: du-145. The format is functional, cell-based. In outline:
as §1

Assay [7] addresses T1, NF-kappa-B inhibitor alpha (Mus musculus) (UniProt Q9Z1E3).
T1 sequence (whole entry): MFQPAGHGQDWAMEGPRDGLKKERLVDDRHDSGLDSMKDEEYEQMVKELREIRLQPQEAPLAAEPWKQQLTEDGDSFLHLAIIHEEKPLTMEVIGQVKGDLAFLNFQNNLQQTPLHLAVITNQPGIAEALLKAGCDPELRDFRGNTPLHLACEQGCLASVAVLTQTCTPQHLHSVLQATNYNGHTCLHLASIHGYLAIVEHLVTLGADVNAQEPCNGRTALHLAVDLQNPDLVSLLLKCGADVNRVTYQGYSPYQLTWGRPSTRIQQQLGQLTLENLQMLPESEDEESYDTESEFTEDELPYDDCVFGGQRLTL
Kind of assay: Inhibition of IkappaB-alpha degradation in LPS-stimulated mouse BV2 cells at 2 to 4 uM measured after 15 to 120 mins post stimulation by Western blot analysis. It counts as cell-based. As to conditions: BV-2. In short, it runs like this:
(§2)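 BV2 microglia in DMEM with 5% FBS were pretreated with compound or solvent, then stimulated with LPS 0.5 µg/mL for 15 to 120 min. Western blots were probed for iNOS, cytosolic IκBα, and cytosolic and nuclear p65. Membranes were blocked in 5% milk/PBST, primary antibody overnight at 4 °C, HRP secondary 1 h, ECL detection. Signals normalized to β-actin; at least three independent experiments.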
In general terms: In western blotting, separated proteins are transferred to a membrane and probed.

The target of assay [8] is Transcription factor p65 (Mus musculus) (UniProt Q04207). Briefly: Inhibition of NF-kappaB p65 activation/translocation in LPS-stimulated mouse BV2 cells assessed as down regulation of iNOS at 2 to 4 uM measured after 15 to 120 mins post stimulation by Western blot analysis. The settings on record: BV-2. It counts as cell-based. In short, it runs like this:
as §2

The test system of assay [9] is DU-145. Briefly: Growth inhibition of human DU145 cells at 20 ug/mL after 3 days by SRB assay. The format is functional. As to conditions: DU-145, 72 h, read-out: GI. In short, it runs like this: (§3)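 Cells grown in RPMI-1640 (10% FBS, HEPES, bicarbonate, kanamycin), trypsinized and seeded at 1500-7500 cells/well. Compound given from DMSO-diluted stock, 3 days culture. Cells fixed with cold 50% trichloroacetic acid, stained with 0.4% sulforhodamine B, dye solubilized and absorbance measured at 562 nm.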

Assay [10] has as its system A549. Briefly: Growth inhibition of human A549 cells at 20 ug/mL after 3 days by SRB assay. It counts as functional. The settings on record: A549, 72 h, read-out: GI. In outline: as §3
Assay [11] relates to KB. Briefly: Growth inhibition of human KB cells at 20 ug/mL after 3 days by SRB assay. The settings on record: 72 h, read-out: GI. It counts as functional. In outline:
as §3

Assay [12] has as its target Transcription factor p65 (Mus musculus) (UniProt Q04207). Briefly: Inhibition of NF-kappaB p65 activation/translocation in LPS-stimulated mouse BV2 cells assessed as down regulation of iNOS at 1 to 2 uM measured after 15 to 120 mins post stimulation by Western blot analysis. It counts as cell-based. As to conditions: BV-2. In short, it runs like this:
as §2

The target of assay [13] is T1, NF-kappa-B inhibitor alpha (Mus musculus). Briefly: Inhibition of IkappaB-alpha degradation in LPS-stimulated mouse BV2 cells at 1 to 2 uM measured after 15 to 120 mins post stimulation by Western blot analysis. It counts as cell-based. The settings on record: BV-2. In short, it runs like this: as §2
Assay [14] is described as follows: Growth inhibition of human KBVIN cells at 20 ug/mL after 3 days by SRB assay. The format is functional. The settings on record: 72 h, read-out: GI. In short, it runs like this:
as §3

Transcription factor p65 (Mus musculus), sequence (Q04207 whole entry): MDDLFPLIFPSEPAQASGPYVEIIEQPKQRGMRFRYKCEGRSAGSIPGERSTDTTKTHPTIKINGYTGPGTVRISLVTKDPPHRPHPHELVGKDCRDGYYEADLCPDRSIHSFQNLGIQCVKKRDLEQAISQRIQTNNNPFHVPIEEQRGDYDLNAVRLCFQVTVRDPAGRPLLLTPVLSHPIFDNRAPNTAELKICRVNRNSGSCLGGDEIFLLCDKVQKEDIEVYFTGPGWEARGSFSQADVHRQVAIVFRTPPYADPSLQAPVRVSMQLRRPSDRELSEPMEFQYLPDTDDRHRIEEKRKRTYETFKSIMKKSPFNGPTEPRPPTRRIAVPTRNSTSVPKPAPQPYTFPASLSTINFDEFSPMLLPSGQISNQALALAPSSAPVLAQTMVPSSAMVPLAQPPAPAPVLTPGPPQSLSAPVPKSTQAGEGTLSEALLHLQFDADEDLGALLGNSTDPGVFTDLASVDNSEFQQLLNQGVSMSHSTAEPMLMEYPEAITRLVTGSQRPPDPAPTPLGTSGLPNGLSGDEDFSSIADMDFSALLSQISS

Turning to `COc1cccc(/C=C/C(=O)c2cc(C(=O)/C=C/c3cccc(OC)c3)c(O)cc2O)c1`, the negative logarithm of the EC50 (pEC50) in [1] is 5.68; with KB [4], 5.54; in the assay on A549 [5], 5.06; with DU-145 [6] it was 5.73. The molecule also had a negative logarithm of the IC50 (pIC50) in assay [2] of 3.90. The IC50 result in assay [3] is on record as “Not Active”.

In turn, `c1ccc2c(c1)[I+]c1ccccc1-2` [DIPHENYLENEIODONIUM] gave a negative logarithm of the IC50 (pIC50) in assay [2] of 6.19. For the same molecule, in assay [3], the IC50 entry was “Not Active”.

As to `CC(=O)c1cc(C(=O)/C=C/c2ccc3c(c2)OCO3)c(O)cc1O`, the pEC50 in [1] was 4.76; in the assay on KB [4], 4.76; in the assay on A549 [5], 4.71; with DU-145 [6], 4.79. The molecule further gave a negative logarithm of the IC50 (pIC50) in [2] of 4.14. The IC50 entry in assay [3] is reported as “Not Active”.

Turning to `COc1ccc(/C=C/C(=O)c2cc(C(=O)/C=C/c3ccc(OC)c(OC)c3OC)c(O)cc2O)c(OC)c1OC`, the EC50 result (in assay [1]; in the assay on KB [4]; in the assay on A549 [5]; with DU-145 [6]) was “Not Active” throughout. The molecule also showed a pIC50 in [2] of 4.15. The IC50 result in assay [3] is reported as “Not Active”.

`COc1cccc(/C=C/C(=O)c2cc(C(=O)/C=C/c3cccc(OC)c3OC)c(O)cc2O)c1OC`: the negative logarithm of the EC50 (pEC50) was 5.29 in assay [1], 5.69 in the assay with KB [4], 5.36 with A549 [5] and 5.61 in the assay with DU-145 [6]. Also, the negative logarithm of the IC50 (pIC50) in [2] was 4.05. Moreover, the IC50 result in assay [3] was “Not Active”. Also, the inhibition result in assay [7] and in assay [8] was “Active” in each case.

`Cc1ccsc1/C=C/C(=O)c1cc(C(=O)/C=C/c2sccc2C)c(O)cc1O`: the EC50 result (in [1]; with KB [4]; in the assay with A549 [5]; in the assay with DU-145 [6]) was “Not Active” each time. The molecule also gave a negative-log IC50 (pIC50) in assay [2] of 4.09. The IC50 result in assay [3] is “Not Active”.

Take `COc1cc(OC)c(OC)cc1/C=C/C(=O)c1cc(C(C)=O)c(O)cc1O`: the EC50 result (in assay [1]; in the assay on KB [4]; in the assay with A549 [5]; in the assay with DU-145 [6]) was “Not Active” in each case. Also, the pIC50 in assay [2] is 4.14. In addition, the IC50 entry in assay [3] is listed as “Not Active”.

`COc1ccc(/C=C/C(=O)c2cc(C(=O)/C=C/c3ccc(OC)cc3)c(O)cc2O)cc1`: the negative logarithm of the EC50 (pEC50) in assay [1] was 4.47. Also, the inhibition of growth at 20 µg/mL in the assay with DU-145 [9], in the assay with A549 [10] and with KB [11] was under 50% throughout. In assay [2], the pIC50 is 3.83. In addition, the IC50 result in assay [3] is reported as “Not Active”.

Consider `O=C(/C=C/c1ccccc1)c1cc(C(=O)/C=C/c2ccccc2)c(O)cc1O`, for which the pEC50 in [1] was 5.80; with KB [4], 5.79; with A549 [5], 5.39; in the assay with DU-145 [6], 5.77. Further, the pIC50 in [2] is 3.91. Moreover, the IC50 entry in assay [3] is on record as “Not Active”.

For the molecule `COc1ccc(/C=C/C(=O)c2cc(C(=O)/C=C/c3ccc(OC)c(OC)c3)c(O)cc2O)cc1OC`, the pEC50 was 5.15 in assay [1], 5.09 with KB [4], 5.04 with A549 [5] and 5.06 in the assay with DU-145 [6]. This molecule showed a pIC50 in [2] of 4.31. Also, in [3], the IC50 entry was “Not Active”. Moreover, the inhibition entry in [12] and in [13] was “Active” each time.

For `Cc1ccc(/C=C/C(=O)c2cc(C(=O)/C=C/c3ccc(C)o3)c(O)cc2O)o1`, the EC50 result (in assay [1]; in the assay with KB [4]; with A549 [5]; in the assay on DU-145 [6]) was “Not Active” throughout. In [2], this molecule gave a negative logarithm of the IC50 (pIC50) of 4.22. Also, the IC50 entry in assay [3] is recorded as “Not Active”.

Turning to `Cc1c(C)c2c(c(C)c1O)CCC(C)(C(=O)O)O2` (configuration not stated) [TROLOX], in [3] (read-out: IC50), the negative-log IC50 (pIC50) was 4.52.

Turning to `O=C(/C=C/c1ccco1)c1cc(C(=O)/C=C/c2ccco2)c(O)cc1O`, the EC50 entry (in [1]; in the assay on KB [4]; in the assay on A549 [5]; in the assay on DU-145 [6]) was “Not Active” in each case. Also, the negative logarithm of the IC50 (pIC50) in assay [2] was 4.30. In addition, the IC50 result in [3] is “Not Active”.

As for `COC(=O)[C@@H](N)CCCNC(=N)N[N+](=O)[O-]` [L-NAME], in assay [3], the IC50 entry is on record as “Not Active”.

In the case of `CC(=O)c1cc(C(=O)/C=C/C=C/c2ccccc2)c(O)cc1O`, the EC50 result (in assay [1]; with KB [4]; in the assay with A549 [5]; in the assay with DU-145 [6]) was “Not Active” each time. This molecule also had a pIC50 in assay [2] of 3.92. Further, in assay [3], the IC50 entry is recorded as “Not Active”.

Take `O=C(/C=C/c1ccccn1)c1cc(C(=O)/C=C/c2ccccn2)c(O)cc1O`: the negative-log EC50 (pEC50) in [1] is 4.96; in the assay with KB [4], 5.53; in the assay with A549 [5], 4.86; with DU-145 [6], 5.55. In assay [2], this molecule showed a negative logarithm of the IC50 (pIC50) of 4.11. For the same molecule, in assay [3], the IC50 entry is reported as “Not Active”.

Regarding `COc1ccc(OC)c(/C=C/C(=O)c2cc(C(=O)/C=C/c3cc(OC)ccc3OC)c(O)cc2O)c1`, the inhibition of growth at 20 µg/mL (in the assay with DU-145 [9]; with A549 [10]; in [14]) was under 50% each time. For the same molecule, the pIC50 in assay [2] is 4.02. Moreover, the IC50 result in assay [3] is “Not Active”. Moreover, the negative-log EC50 (pEC50) in the assay on KB [4] is 4.40.
